SMILES strings stand for the structures.

The nature of series [1]: Drug metabolism in human intestinal microsomes assessed as Vmax/Km ratio for T-5224 hydroxyl O-glucuronide formation per mg protein after 10 to 60 mins by HPLC method. The series is classed as ADME, Intestine, Microsome. In short, it runs like this:
(§1)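 Pooled liver microsomes (0.5 mg/mL) were incubated 10 min. Pooled intestinal microsomes (0.25 mg/mL) ran 10 min at T-5224 10–50 μM and 20 min at 1–5 μM. Buffer was 50 mM Tris-HCl pH 7.5 with 8 mM MgCl2, alamethicin and 2 mM UDPGA, at 37°C, in triplicate. Glucuronides G2/G3 were read by HPLC at 290 nm and fitted for Vmax/Km.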

Series [2] concerns the target Liver microsome. In words: Substrate inhibition of T-5224 acyl O-glucuronide formation in human liver microsomes after 10 to 60 mins by HPLC method. Put shortly:
(§2)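 Pooled liver (0.5 mg protein/mL) or intestinal (0.25 mg protein/mL) microsomes in 50 mM Tris-HCl pH 7.5, 8 mM MgCl2, alamethicin, 2% DMSO. T-5224 at 1–50 μM, 5 min preincubation at 37°C, started with 2 mM UDPGA. Incubated 10 min, or 20 min for intestinal microsomes at 1–5 μM. Acetonitrile stop, glucuronides by HPLC at 290 nm. Triplicates fitted to a substrate-inhibition model.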
(In general: Liver microsomes are a subcellular fraction often used to study metabolism.)

Series [3] has as its system Liver microsome. As to the kind of experiment: Drug metabolism in pooled human liver microsomes assessed as T-5224 hydroxyl O-glucuronide formation at 10 uM after 10 mins by HPLC method. The series is classed as ADME. Put shortly:
(§3)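 T-5224 at 10 μM incubated for 10 min at 37°C with UDPGA (2 mM) in pooled liver (0.5 mg protein/mL) or intestinal (0.25 mg protein/mL) microsomes. Buffer was 50 mM Tris-HCl pH 7.5 with 8 mM MgCl2 and alamethicin, after 5 min preincubation. Stopped with acetonitrile; glucuronides quantified by HPLC at 290 nm.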

The test system of series [4] is Liver microsome. As to the kind of experiment: Drug metabolism in human liver microsomes assessed as Vmax/Km ratio for T-5224 hydroxyl O-glucuronide formation per mg protein after 10 to 60 mins by HPLC method. The series is classed as ADME. Put shortly: as §2
Series [5] addresses T1, UDP-glucuronosyltransferase 1A1 (Homo sapiens, UniProt P22309).
T1 sequence (P22309 whole entry): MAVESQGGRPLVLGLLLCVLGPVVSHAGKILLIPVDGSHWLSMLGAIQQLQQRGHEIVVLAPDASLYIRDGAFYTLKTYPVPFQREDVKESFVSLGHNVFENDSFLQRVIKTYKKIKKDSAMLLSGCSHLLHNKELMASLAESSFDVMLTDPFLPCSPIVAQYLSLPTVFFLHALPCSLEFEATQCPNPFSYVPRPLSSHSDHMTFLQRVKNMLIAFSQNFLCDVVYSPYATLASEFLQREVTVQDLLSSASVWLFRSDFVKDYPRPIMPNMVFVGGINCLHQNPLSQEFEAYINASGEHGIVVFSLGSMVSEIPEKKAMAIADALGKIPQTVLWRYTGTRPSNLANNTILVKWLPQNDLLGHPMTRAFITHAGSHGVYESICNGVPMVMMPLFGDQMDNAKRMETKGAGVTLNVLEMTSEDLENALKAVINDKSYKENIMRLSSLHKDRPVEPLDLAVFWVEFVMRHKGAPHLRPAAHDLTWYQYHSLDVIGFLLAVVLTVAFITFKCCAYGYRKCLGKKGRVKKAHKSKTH
In words: Substrate inhibition of human UGT1A1-mediated T-5224 hydroxyl O-glucuronide formation after 10 to 60 mins in presence of UDP-glucuronic acid by HPLC method. The class given is ADME. In short, it runs like this:
(§4)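 Recombinant human UGT1A1, UGT1A3 or UGT1A8 from baculovirus-infected insect cells (0.1 mg protein/mL) in 50 mM Tris-HCl pH 7.5, 8 mM MgCl2, alamethicin, 2% DMSO. T-5224 at 1–50 μM with 2 mM UDPGA for 60 min at 37°C. HPLC with UV at 290 nm. Triplicates fitted to a substrate-inhibition model. kcat uses UGT content quantified by immunoblot against recombinant UGT1A1/UGT2B4 standards.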

Series [6] deals with T2, UDP-glucuronosyltransferase 1A3 (Homo sapiens, UniProt P35503).
T2 sequence (P35503 whole entry): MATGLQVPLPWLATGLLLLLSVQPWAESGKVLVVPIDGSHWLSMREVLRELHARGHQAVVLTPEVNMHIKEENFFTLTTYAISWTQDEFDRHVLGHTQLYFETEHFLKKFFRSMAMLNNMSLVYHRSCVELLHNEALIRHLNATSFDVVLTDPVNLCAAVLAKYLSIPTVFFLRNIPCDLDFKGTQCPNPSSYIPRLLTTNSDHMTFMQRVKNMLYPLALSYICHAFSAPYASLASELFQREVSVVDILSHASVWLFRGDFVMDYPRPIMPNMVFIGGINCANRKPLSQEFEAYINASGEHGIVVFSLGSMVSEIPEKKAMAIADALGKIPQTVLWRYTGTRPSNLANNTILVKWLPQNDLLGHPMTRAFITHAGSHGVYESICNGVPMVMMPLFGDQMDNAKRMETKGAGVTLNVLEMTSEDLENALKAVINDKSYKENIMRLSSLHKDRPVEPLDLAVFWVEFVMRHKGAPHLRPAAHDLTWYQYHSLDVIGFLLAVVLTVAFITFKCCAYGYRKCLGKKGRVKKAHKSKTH
As to the kind of experiment: Substrate inhibition of human UGT1A3-mediated T-5224 hydroxyl O-glucuronide formation after 10 to 60 mins in presence of UDP-glucuronic acid by HPLC method. The series is classed as ADME. Put shortly:
as §4

The nature of series [7]: Drug metabolism in human intestinal microsomes assessed as Vmax/Km ratio for T-5224 acyl O-glucuronide formation per mg protein after 10 to 60 mins by HPLC method. The series is classed as ADME, Intestine, Microsome. Put shortly:
as §1

Series [8] addresses T1, UDP-glucuronosyltransferase 1A1. In words: Drug metabolism assessed as human UGT1A1-mediated T-5224 hydroxyl O-glucuronide formation at 5 to 50 uM after 60 mins in presence of UDP-glucuronic acid by HPLC method. The class given is ADME. The note with it: recombinant enzyme, 1 h.
Series [9] deals with Liver microsome. In words: Drug metabolism in human liver microsomes assessed as T-5224 hydroxyl O-glucuronide formation at 10 uM after 10 mins in presence of beta-estradiol by HPLC method. The series is classed as ADME. Put shortly:
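Pooled liver microsomes (0.5 mg protein/mL) with 10 μM T-5224, 2 mM UDPGA and β-estradiol at 0–500 μM, 2% DMSO, in 50 mM Tris-HCl pH 7.5, 8 mM MgCl2 and alamethicin. Incubated 10 min at 37°C, stopped with acetonitrile. Glucuronides measured by HPLC at 290 nm; mean ± SD, n = 3.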

In series [10] the target is T2, UDP-glucuronosyltransferase 1A3. As to the kind of experiment: Drug metabolism assessed as human UGT1A3-mediated T-5224 hydroxyl O-glucuronide formation at 5 to 50 uM after 60 mins in presence of UDP-glucuronic acid by HPLC method. The series is classed as ADME. The settings on record: recombinant enzyme, 1 h.
Series [11] concerns Liver microsome. As to the kind of experiment: Drug metabolism in pooled human liver microsomes assessed as T-5224 acyl O-glucuronide formation at 10 uM after 10 mins by HPLC method. The series is classed as ADME. In short, it runs like this:
as §3

Series [12] can be described thus: Drug metabolism assessed as human CYP2D6*1-mediated metabolite formation at 2 uM after 30 mins by HPLC method. The class given is ADME. The note with it: 0.5 h. In short, it runs like this:
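Each recombinant human P450 was used at 50 pmol/mL with an NADPH-generating system and 2 μM 14C-T-5224 (0.5% DMSO final). Buffer was 100 mM Tris-HCl pH 7.5, except 100 mM potassium phosphate pH 7.4 for CYP2A6 and CYP2C9*1. Incubation ran 30 min at 37°C and was stopped with acetonitrile/methanol. Radioactive metabolite peaks were detected by C18 HPLC.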

Consider `O=C(O)CCc1cc(C(=O)c2ccc(OC3CCCC3)cc2O)ccc1OCc1ccc2c(O)noc2c1`, for which the Vmax/Km was 34.6 µL/min in [1], 19.5 µL/min in the series with Liver microsome [4] and 40.9 µL/min in series [7]. The Ki was found to be 13.2 µM at Liver microsome [2], 4.67 µM in series [5] and 2.55 µM in series [6]. Further, the Drug metabolism entry in the series on Liver microsome [3] is “metabolite_detected”; in series [8] it was “metabolite_detected”; in the series on Liver microsome [9] it was “metabolite_detected”; in series [10], “metabolite_detected”; in the series with Liver microsome [11], “metabolite_detected”; in series [12], “metabolite_not_detected”.
